Measured values published in ChEMBL document CHEMBL1149070, “Isolation of antirhinoviral sesquiterpenes from ginger (Zingiber officinale)” (J Nat Prod, 1994).

What was measured:
rhinovirus A1B = assay: Antiviral activity against Rhinovirus 1B infected in human HeLa cells assessed as reduction in plaque formation per plate after 72 hrs; type: functional, organism-based, Human rhinovirus 1B; set-up: ED50: unit: ug/plate
Outline: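 M-HeLa cells were seeded at 10⁶ per plate in MEM with 10% FCS and grown to confluence overnight. They were infected with RV1B at 100-200 pfu/plate for 1 h. Excess virus was replaced with an agarose overlay (MEM, FCS, tryptose broth) holding serial doubling dilutions from EtOH, final EtOH ≤1%. Plates ran 72 h at 33°, then were formol-saline fixed and methyl violet stained.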

HeLa [1] = assay: Cytotoxicity against human HeLa cells upto 1.35 ug/plate; type: cell-based
Outline: (§1)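 Cytotoxicity was judged in the plaque-assay plates: confluent M-HeLa monolayers under agarose overlay with sample added from EtOH doubling dilutions (≤1% EtOH), 72 h at 33°, then formol-saline fixed and methyl violet stained. Monolayers were inspected for cell destruction, altered appearance or thinning relative to cell controls (no virus, no sample) and virus controls, up to the top plate concentration.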

HeLa [2] = assay: Cytotoxicity against human HeLa cells upto 20 ug/plate; type: cell-based; outline: as §1

Structure (SMILES)	ED50 (rhinovirus A1B)	Activity (HeLa [1])	Activity (HeLa [2])	IC50 (rhinovirus A1B; Rhinovirus A, HeLa, 72 h)
c1ccc(C2CCc3ccccc3O2)cc1 (stereo unspecified) [FLAVANE]	0.27 µg	Non-toxic	–	–
CC(C)=CCC[C@@H](C)c1ccc(C)cc1	20.4 µg	–	Non-toxic	–
CC(C)=CCC[C@@H](C)[C@H]1C=CC(C)=CC1	1.9 µg	–	Non-toxic	–
C=C(CCC=C(C)C)[C@H]1CC=C(C)CC1	14.3 µg	–	Non-toxic	–
C=C1C=C[C@H]([C@H](C)CCC=C(C)C)CC1	0.9 µg	–	Non-toxic	440 nM
